How the values were obtained:
[1] = Displacement of [3H]flumazenil from human recombinant GABAA alpha-3-beta-2-gamma-2S receptor expressed in HEK293 cells; type: cell-based
How it was run: (§1)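 HEK 293 membranes expressing human α1β2γ2s, α2β2γ2s or α3β2γ2s receptors, about 25 µg protein per 0.55 ml assay in Tris-citrate (50 mM, pH 7.1). Incubated with 1 nM ³H-flumazenil (final) for 40 min at 0–4 °C, then GF/C filtration and ice-cold washes. Nonspecific binding was set with 1 µM clonazepam. […] Mean ± SD of three determinations.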

Homo sapiens [2] = organism: Homo sapiens; experiment: Selectivity ratio of Ki for human recombinant GABAA alpha-3-beta-2-gamma-2S receptor to Ki for human recombinant GABAA alpha-1-beta-2-gamma-2S receptor
How it was run: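 Ratio of the Ki at human α3β2γ2s to the Ki at human α1β2γ2s, both from ³H-flumazenil (1 nM) displacement in HEK 293 membranes (40 min, 0–4 °C, 1 µM clonazepam nonspecific).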

[3] = Displacement of [3H]flumazenil from GABAA receptor in rat cortical membrane; type: cell membranes
How it was run: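 Rat cortex homogenized in Tris-HCl (30 mM, pH 7.4), washed by repeated centrifugation at 27,000g, incubated 30 min at 37 °C, then stored at −20 °C. About 50 µg protein per 0.55 ml assay in Tris-citrate (50 mM, pH 7.1) was incubated with 1 nM ³H-flumazenil for 40 min at 0–4 °C, then filtered on GF/C. Nonspecific binding was set with 1 µM clonazepam.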

[4] = biological target: T1, GABA-A receptor; alpha-1/beta-2/gamma-2 (Homo sapiens, UniProt P14867+P18507+P47870); experiment: Displacement of [3H]flumazenil from human recombinant GABAA alpha-1-beta-2-gamma-2S receptor expressed in HEK293 cells; type: cell-based; how it was run: as §1
T1 sequence (P14867 whole entry): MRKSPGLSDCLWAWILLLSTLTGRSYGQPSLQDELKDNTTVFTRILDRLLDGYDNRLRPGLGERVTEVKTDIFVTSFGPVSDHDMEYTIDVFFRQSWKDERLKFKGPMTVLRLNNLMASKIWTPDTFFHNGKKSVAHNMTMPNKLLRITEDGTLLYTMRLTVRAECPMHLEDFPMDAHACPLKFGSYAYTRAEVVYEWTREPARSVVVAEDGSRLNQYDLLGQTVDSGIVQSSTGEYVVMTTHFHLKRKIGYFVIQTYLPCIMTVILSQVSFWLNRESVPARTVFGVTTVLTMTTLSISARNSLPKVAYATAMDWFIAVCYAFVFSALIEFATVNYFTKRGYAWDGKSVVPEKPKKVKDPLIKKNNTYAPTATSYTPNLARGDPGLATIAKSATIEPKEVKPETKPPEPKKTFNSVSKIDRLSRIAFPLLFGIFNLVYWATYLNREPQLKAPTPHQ
T1 sequence (P47870 whole entry): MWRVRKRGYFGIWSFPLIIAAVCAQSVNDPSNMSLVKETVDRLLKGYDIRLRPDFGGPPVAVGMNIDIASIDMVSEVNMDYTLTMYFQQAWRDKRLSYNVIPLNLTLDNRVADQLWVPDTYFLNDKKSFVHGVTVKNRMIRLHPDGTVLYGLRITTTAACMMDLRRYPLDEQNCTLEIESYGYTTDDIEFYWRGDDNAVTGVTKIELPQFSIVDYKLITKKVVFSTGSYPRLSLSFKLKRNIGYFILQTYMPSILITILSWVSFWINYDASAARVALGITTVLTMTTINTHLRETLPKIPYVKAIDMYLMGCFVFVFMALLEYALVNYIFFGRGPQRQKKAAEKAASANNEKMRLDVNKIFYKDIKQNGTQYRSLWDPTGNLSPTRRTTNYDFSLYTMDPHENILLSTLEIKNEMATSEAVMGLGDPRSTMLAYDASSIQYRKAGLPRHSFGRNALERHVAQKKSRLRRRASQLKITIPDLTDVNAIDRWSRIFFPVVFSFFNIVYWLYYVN
T1 sequence (P18507 whole entry): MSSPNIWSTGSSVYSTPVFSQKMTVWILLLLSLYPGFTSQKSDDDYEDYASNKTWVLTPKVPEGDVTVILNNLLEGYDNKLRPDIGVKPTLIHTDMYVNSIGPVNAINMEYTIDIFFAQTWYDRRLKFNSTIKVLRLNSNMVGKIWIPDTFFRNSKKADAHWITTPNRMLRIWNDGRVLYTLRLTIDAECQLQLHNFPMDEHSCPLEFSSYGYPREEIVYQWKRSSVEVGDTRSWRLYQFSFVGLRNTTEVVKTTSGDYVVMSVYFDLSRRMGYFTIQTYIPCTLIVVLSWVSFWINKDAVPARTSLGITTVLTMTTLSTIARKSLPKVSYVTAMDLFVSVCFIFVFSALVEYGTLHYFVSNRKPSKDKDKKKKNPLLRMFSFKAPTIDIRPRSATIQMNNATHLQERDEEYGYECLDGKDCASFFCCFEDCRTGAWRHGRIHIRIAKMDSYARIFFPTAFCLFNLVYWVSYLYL

[5] = Displacement of [3H]flumazenil from human recombinant GABAA alpha-2-beta-2-gamma-2S receptor expressed in HEK293 cells; type: cell-based; how it was run: as §1
Homo sapiens [6] = organism: Homo sapiens; experiment: Selectivity ratio of Ki for human recombinant GABAA alpha-2-beta-2-gamma-2S receptor to Ki for human recombinant GABAA alpha-1-beta-2-gamma-2S receptor
How it was run: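 Displacement of 1 nM [3H]flumazenil from HEK 293 membranes expressing human α2β2γ2s or α1β2γ2s receptors (about 25 µg protein per 0.55 ml), in 50 mM Tris-citrate pH 7.1, 40 min at 0–4 °C. Filtered on glass fibre. Nonspecific binding with 1 µM clonazepam. IC50 from 4–6 concentrations. […] Ratio is Ki α2/Ki α1.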

## O=C(CC1CCCC1)c1c[nH]c2ccc(Cc3ccccc3)cc2c1=O
[1]
  Ki: 13 nM
Homo sapiens [2]
  Ratio Ki: 25
[3]
  Ki: 1 nM
[4]
  Ki: 0.51 nM

## CCCCC(=O)c1c[nH]c2ccccc2c1=O
[1]
  Ki: 9.2 nM
Homo sapiens [2]
  Ratio Ki: 9
[3]
  Ki: 2.2 nM
[4]
  Ki: 0.97 nM

## CCc1ccc2[nH]cc(C(=O)CC3CCCCC3)c(=O)c2c1
[3]
  Ki: 30 nM

## CCCCC(=O)c1c[nH]c2ccc(CCCc3ccccc3)cc2c1=O
[5]
  Ki: 16 nM
[1]
  Ki: 14.3 nM
Homo sapiens [6]
  Ratio Ki: 5
Homo sapiens [2]
  Ratio Ki: 4
[3]
  Ki: 2.5 nM
[4]
  Ki: 3.2 nM

## CCCCC(=O)c1c[nH]c2ccc(CCc3ccccc3)cc2c1=O
[5]
  Ki: 1.7 nM
[1]
  Ki: 1.1 nM
Homo sapiens [6]
  Ratio Ki: 3
Homo sapiens [2]
  Ratio Ki: 2
[3]
  Ki: 0.42 nM
[4]
  Ki: 0.53 nM

## CCCC(=O)c1c[nH]c2ccc(Cc3ccccc3)cc2c1=O
[5]
  Ki: 0.81 nM
[1]
  Ki: 1.56 nM
Homo sapiens [6]
  Ratio Ki: 7
Homo sapiens [2]
  Ratio Ki: 13
[3]
  Ki: 0.22 nM
[4]
  Ki: 0.12 nM

## CCCCC(=O)c1c[nH]c2ccc(Cc3cccnc3)cc2c1=O
[1]
  Ki: 2.2 nM
Homo sapiens [2]
  Ratio Ki: 18
[3]
  Ki: 0.27 nM
[4]
  Ki: 0.12 nM

## CCc1ccc2[nH]cc(C(=O)CCC(C)(C)C)c(=O)c2c1
[3]
  Ki: 19 nM

## CCc1ccc2[nH]cc(C(=O)CCC(C)C)c(=O)c2c1
[3]
  Ki: 2.5 nM

## CCCCCCC(=O)c1c[nH]c2ccc(CC)cc2c1=O
[3]
  Ki: 2.1 nM

## CCCCC(=O)c1c[nH]c2ccc(CC)cc2c1=O
[5]
  Ki: 1.6 nM
[1]
  Ki: 2.8 nM
Homo sapiens [6]
  Ratio Ki: 4
Homo sapiens [2]
  Ratio Ki: 7
[3]
  Ki: 0.9 nM
[4]
  Ki: 0.38 nM

## CCCCCC(=O)c1c[nH]c2ccc(CC)cc2c1=O
[3]
  Ki: 0.98 nM

## CCOC(=O)c1c[nH]c2ccc(Cc3ccccc3)cc2c1=O
[1]
  Ki: 7.2 nM
Homo sapiens [2]
  Ratio Ki: 27
[3]
  Ki: 1.4 nM

## CCCCC(=O)c1c[nH]c2ccc(Cc3ccccc3)cc2c1=O
[5]
  Ki: 0.4 nM
[1]
  Ki: 0.61 nM
Homo sapiens [6]
  Ratio Ki: 3
Homo sapiens [2]
  Ratio Ki: 5
[3]
  Ki: 0.17 nM
[4]
  Ki: 0.12 nM

## CCCCC(=O)c1c[nH]c2ccc(Cc3ccccn3)cc2c1=O
[1]
  Ki: 2.2 nM
Homo sapiens [2]
  Ratio Ki: 16
[3]
  Ki: 0.23 nM
[4]
  Ki: 0.14 nM

## CCOC(=O)c1cnc2ccc(CC)cc2c1O
[1]
  Ki: 52 nM
Homo sapiens [2]
  Ratio Ki: 9
[3]
  Ki: 20 nM
[4]
  Ki: 5.9 nM

## CCOC(=O)c1cnc2ccc(Cc3ccccc3)cc2c1O
[4]
  Ki: 0.27 nM

## CCCCC(=O)c1c[nH]c2ccc(Cc3ccc4ccccc4c3)cc2c1=O
[5]
  Ki: 22 nM
[1]
  Ki: 8.8 nM
Homo sapiens [6]
  Ratio Ki: 8
Homo sapiens [2]
  Ratio Ki: 3
[3]
  Ki: 1.3 nM
[4]
  Ki: 2.7 nM

## CCCCC(=O)c1c[nH]c2ccc(-c3ccccc3)cc2c1=O
[3]
  Ki: 28 nM

## CCc1ccc2[nH]cc(C(=O)Cc3ccccc3)c(=O)c2c1
[3]
  Ki: 69 nM

## CCc1ccc2[nH]cc(C(=O)CC3CCCC3)c(=O)c2c1
[5]
  Ki: 31 nM
[1]
  Ki: 74 nM
Homo sapiens [6]
  Ratio Ki: 6
Homo sapiens [2]
  Ratio Ki: 15
[3]
  Ki: 7.9 nM
[4]
  Ki: 5.1 nM

## CCCCC(=O)c1c[nH]c2ccc(Cc3ccncc3)cc2c1=O
[5]
  Ki: 2.7 nM
[1]
  Ki: 2.1 nM
Homo sapiens [6]
  Ratio Ki: 7
Homo sapiens [2]
  Ratio Ki: 5
[3]
  Ki: 0.53 nM
[4]
  Ki: 0.39 nM

## CCCCC(=O)c1c[nH]c2ccc(Br)cc2c1=O
[3]
  Ki: 0.54 nM

## CCCCC(=O)c1c[nH]c2ccc([N+](=O)[O-])cc2c1=O
[3]
  Ki: 0.87 nM

## CCc1ccc2[nH]cc(C(=O)CC(C)CC)c(=O)c2c1 (stereo unspecified)
[3]
  Ki: 18 nM

## O=C(CC1CCCC1)c1c[nH]c2ccc(Cc3cccnc3)cc2c1=O
[1]
  Ki: 23 nM
Homo sapiens [2]
  Ratio Ki: 26
[3]
  Ki: 1.5 nM
[4]
  Ki: 0.88 nM

— ChEMBL document CHEMBL1157503, “Affinity of 3-acyl substituted 4-quinolones at the benzodiazepine site of GABA(A) receptors” (Bioorg Med Chem, 2008)
